In ChEMBL document CHEMBL2163226, “Discovery of novel N-phenylphenoxyacetamide derivatives as EthR inhibitors and ethionamide boosters by combining high-throughput screening and synthesis” (J Med Chem, 2012):
Active and inactive are the calls of the source. No cut-off for these calls is given here.

How the values were obtained:
[1] = molecular target: HTH-type transcriptional regulator EthR (Mycobacterium smegmatis (strain ATCC 700084 / mc(2)155)) (UniProt A0R666); assay: Binding affinity to Mycobacterium smegmatis mc2 155 EthR assessed as protein thermal unfolding at 20 uM by SYPRO Orange dye based thermal shift assay; details: Mycolicibacterium smegmatis MC2 155
How it was run: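 Purified EthR (10 μM final) was mixed with 20 μM ligand, 2.5× SYPRO Orange and 1% DMSO in EthR buffer. Samples were heated from 37 to 85 °C at 0.04 °C/s in a qPCR instrument, with fluorescence read at Ex/Em 465/510 nm. Tm was taken as the sigmoid inflection, and ΔTm as holo minus apo Tm. Values are the mean of two experiments.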

[2] = molecular target: HTH-type transcriptional regulator EthR (Mycobacterium tuberculosis) (UniProt P9WMC1); assay: Inhibition of EthR in Mycobacterium tuberculosis H37Rv-GFP infected in mouse Raw 264.7 cells assessed as boosting of 0.1 uM ethionamide-induced microbial growth inhibition at 10 uM by automated fluorescent confocal microscopy; assay type: cell-based
[3] = system: Mycobacterium tuberculosis; assay: Antituberculosis activity against Mycobacterium tuberculosis H37Rv-GFP infected in mouse Raw 264.7 cells assessed as microbial growth inhibition at 10 uM by automated fluorescent confocal microscopy; assay type: functional, organism-based
How it was run: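 Raw264.7 macrophages were infected with H37Rv-GFP (MOI 1:1, 2 h, 37 °C, shaking). Extracellular bacilli were killed with 20 μM amikacin for 1 h, then infected cells were incubated with compound at 10 μM alone for 5 days (37 °C, 5% CO2). After SYTO 60 staining, confocal imaging (488/635 nm) gave the percentage of infected cells; values are the average of two replicates.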

[4] = molecular target: HTH-type transcriptional regulator EthR (Mycobacterium smegmatis (strain ATCC 700084 / mc(2)155), UniProt A0R666); assay: Inhibition at EthR in Mycobacterium smegmatis mc2 155 assessed as reactivation of beta-glucuronidase activity measured over 48 hrs by Spectrophotometry; parameters: species or system Mycolicibacterium smegmatis MC2 155
How it was run: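 The reporter was M. smegmatis mc²155 carrying P1 (single-copy, hsp60-driven ethR overexpression) and P2 (uidA under the ethA promoter/operator). Culture at OD600 0.2 was mixed with MUG and compound in 10% DMSO solution. MU fluorescence (ex 390/[…]) was read at 0, 24 and 48 h at 37 °C. IC50 came from dose–response; the P2-only strain served as positive control.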

Sequence of HTH-type transcriptional regulator EthR (Mycobacterium tuberculosis) (P9WMC1 whole entry): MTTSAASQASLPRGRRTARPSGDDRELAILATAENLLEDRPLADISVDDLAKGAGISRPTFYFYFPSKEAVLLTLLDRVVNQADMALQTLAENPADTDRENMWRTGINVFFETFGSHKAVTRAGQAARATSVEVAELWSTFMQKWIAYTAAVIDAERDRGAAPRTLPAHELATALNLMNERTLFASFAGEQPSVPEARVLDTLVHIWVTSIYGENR
Sequence of HTH-type transcriptional regulator EthR (Mycobacterium smegmatis (strain ATCC 700084 / mc(2)155)) (A0R666 whole entry): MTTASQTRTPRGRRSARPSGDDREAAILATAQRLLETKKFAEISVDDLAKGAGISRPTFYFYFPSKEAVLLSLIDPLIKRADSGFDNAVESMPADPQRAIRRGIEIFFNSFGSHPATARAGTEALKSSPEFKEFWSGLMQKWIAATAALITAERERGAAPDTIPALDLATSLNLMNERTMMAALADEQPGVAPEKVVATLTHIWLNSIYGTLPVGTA
Sequence of HTH-type transcriptional regulator EthR (Mycobacterium smegmatis (strain ATCC 700084 / mc(2)155), UniProt A0R666) (A0R666 whole entry): as above

| Structure (SMILES) | inhibition [1] | growth inhibition (GI) [2] [%] | ΔTm [1] [°C] | further results |
| --- | --- | --- | --- | --- |
| O=C(CCl)Nc1ccc(Cl)c(Cl)c1 | Active | – | – | – |
| O=C(CCl)Nc1ccc(-c2nc3ccccc3s2)cc1 | Active | – | – | – |
| N#Cc1cccc(NC(=O)COc2cccc(Oc3ccccc3)c2)c1 | – | -7.2 | 5.7 | – |
| O=C(COc1ccc(-c2ccccc2)cc1)Nc1ccc2c(c1)OCO2 | – | -3 | 7 | – |
| O=C(COc1ccc(F)c(F)c1)Nc1ccc(Oc2ccccc2)cc1 | – | -13.5 | 5.7 | – |
| COc1cccc(OCC(=O)Nc2ccc(-c3nc4ccccc4s3)cc2)c1 | – | 67.6 | 9.9 | growth inhibition (GI) [3]: inactive |
| O=C(CCl)N(Cc1ccccc1)c1ccccc1 | inactive | – | – | – |
| Cc1ccc2cc(NC(=O)CCl)ccc2n1 | Active | – | – | – |
| Cc1ccc(OCC(=O)Nc2ccc(Cl)c(Cl)c2)cc1 | – | -10.4 | 6.8 | – |
| O=C(COc1ccc(Cl)c(Cl)c1)Nc1ccc(C(F)(F)F)cc1 | – | -5.4 | 7.5 | – |
| Oc1ccc(C(F)(F)F)cc1 | Active | – | – | – |
| O=C(COc1ccc(Cl)cc1Cl)Nc1ccc2nc3n(c(=O)c2c1)CCCC3 | – | – | – | IC50 [4]: < 10 µM |
| Cc1ccc(OCC(=O)Nc2ccc(-c3nc4ncccc4o3)cc2)c(C)c1 | – | – | – | IC50 [4]: < 10 µM |
| CCOc1ccc(NC(=O)CCl)c(Oc2ccccc2)c1 | inactive | – | – | – |
| O=C(CCl)N1CCCc2ccccc21 | Active | – | – | – |
| Cc1ccc(-n2nc3ccc(NC(=O)COc4ccccc4C)cc3n2)cc1 | – | 10.9 | 6.4 | IC50 [4]: 2.9 µM |
| COc1cccc(OCC(=O)Nc2ccc(Oc3ccccc3)cc2)c1 | – | -17.5 | 6.7 | – |
| COc1cccc(OCC(=O)Nc2ccc(Cl)c(Cl)c2)c1 | – | 26.7 | 6.8 | – |
| COc1cccc(NC(=O)COc2ccc(C(F)(F)F)cc2)c1 | – | -1.5 | 5 | – |
| COc1cccc(OCC(=O)Nc2ccc(-c3ccccc3)cc2)c1 | – | -2.9 | 7 | – |
| Cc1ccc2cc(NC(=O)COc3ccccc3F)ccc2n1 | – | 83.2 | 5.1 | – |
| O=C(CCl)Nc1ccc2c(c1)OCO2 | Active | – | – | – |
| O=C(COc1ccc(Cl)cc1)Nc1ccc(Cl)c(Cl)c1 | – | -17.9 | 6.9 | – |

| Structure (SMILES) | inhibition [1] | growth inhibition (GI) [2] [%] | ΔTm [1] [°C] | further results |
| --- | --- | --- | --- | --- |
| Oc1cccc(Oc2ccccc2)c1 | Active | – | – | – |
| N#Cc1cccc(OCC(=O)Nc2ccc(-c3nc4ccccc4s3)cc2)c1 | – | 53.4 | 8.1 | – |
| O=C(COc1ccc(F)c(F)c1)Nc1ccc(C(F)(F)F)cc1 | – | -12.5 | 5.6 | – |
| CN(C(=O)CCl)c1ccccc1 | Active | – | – | – |
| O=C(COc1cccc(Oc2ccccc2)c1)Nc1ccc2c(c1)OCO2 | – | 5.7 | 8.2 | – |
| COc1cccc(SCC(=O)Nc2ccc(-c3nc4ccccc4s3)cc2)c1 | – | – | 6.2 | – |
| COc1cccc(OCC(=O)Nc2ccc3nc(C)ccc3c2)c1 | – | 6.5 | 6.6 | – |
| COc1ccc(OCC(=O)Nc2ccc(Cl)c(Cl)c2)cc1 | – | -0.6 | 6.1 | – |
| O=C(CCl)Nc1ccccc1 | Active | – | – | – |
| O=C(COc1ccc(C(F)(F)F)cc1)Nc1ccc2c(c1)OCO2 | – | 1.4 | 6.2 | – |
| COc1ccc(NC(=O)CCl)cc1 | Active | – | – | – |
| COc1ccccc1NC(=O)CCl | inactive | – | – | – |
| O=C(CCl)N(c1ccccc1)C1CCCCC1 | inactive | – | – | – |
| O=C(COc1cccc(Oc2ccccc2)c1)Nc1ccc(Cl)c(Cl)c1 | – | -1.6 | 8.9 | – |
| COc1ccc(N(C)C(=O)CCl)cc1 | Active | – | – | – |
| COc1cccc(O)c1 | Active | – | – | – |
| COc1cccc(OCC(=O)Nc2ccc(Cl)cc2)c1 | – | 92.6 | 6.1 | – |
| O=C(CCl)Nc1ccc(Oc2ccccc2)cc1 | Active | – | – | – |
| O=C(COc1ccc(C(F)(F)F)cc1)Nc1ccc(Cl)c(Cl)c1 | – | -8.4 | 8.1 | – |
| N#Cc1ccc(NC(=O)COc2cccc(Oc3ccccc3)c2)cc1 | – | -8.9 | 6.7 | – |
| O=C(CCl)Nc1ccccc1-c1ccccc1 | inactive | – | – | – |
| O=C(COc1cccc(Oc2ccccc2)c1)Nc1ccccc1 | – | 2.2 | 6.1 | – |
